ChEMBL document CHEMBL1125626, “Synthesis and structure-activity relationship of new cephalosporins with amino heterocycles at C-7. Dependence of the antibacterial spectrum and beta-lactamase stability on the pKa of the C-7 heterocycle” (1991)
In brackets after ≈: the same amount, converted by molar mass.

Assays:
Escherichia coli [1] = assay: Minimum inhibitory concentration against Escherichia coli DC2 (inoculum, 10e4 cfu per spot); format: functional
Summary of the method: (§1)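 MIC in µg/mL, determined in Jewell and Permain growth medium with spot inoculation at 10^4 cfu per spot. P99 is described as a constitutive type I lactamase producer.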

Serratia marcescens = assay: Minimum inhibitory concentration against Serratia marcescens A16 (inoculum, 10e5 cfu per spot); format: functional
Summary of the method: (§2)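 MIC in µg/mL, determined in Jewell and Permain growth medium with spot inoculation at 10^5 cfu per spot.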

Klebsiella aerogenes [2] = assay: Minimum inhibitory concentration against Klebsiella aerogenes X5L (inoculum, 10e4 cfu per spot); format: functional; summary of the method: as §1
Streptococcus pyogenes = assay: Minimum inhibitory concentration against Streptococcus pyogenes (inoculum, 10e5 cfu per spot) A1; format: functional; summary of the method: as §2
Escherichia coli [3] = assay: Minimum inhibitory concentration against Escherichia coli A8 (inoculum, 10e5 cfu per spot); format: functional; summary of the method: as §2
Pseudomonas aeruginosa = assay: Minimum inhibitory concentration against Pseudomonas aeruginosa A21 (inoculum, 10e5 cfu per spot); format: functional; summary of the method: as §2
Klebsiella aerogenes [4] = assay: Minimum inhibitory concentration against Klebsiella aerogenes X6 (inoculum, 10e4 cfu per spot); format: functional; summary of the method: as §1
Enterobacter cloacae [5] = assay: Minimum inhibitory concentration against Enterobacter cloacae A13 (inoculum, 10e5 cfu per spot); format: functional; summary of the method: as §2
Escherichia coli [6] = assay: Minimum inhibitory concentration against Escherichia coli DCO (inoculum, 10e4 cfu per spot); format: functional; summary of the method: as §1
Staphylococcus aureus [7] = assay: Minimum inhibitory concentration against Staphylococcus aureus A4 (inoculum, 10e5 cfu per spot); format: functional; summary of the method: as §2
Escherichia coli [8] = assay: Minimum inhibitory concentration against Escherichia coli X4 (inoculum, 10e4 cfu per spot)
Klebsiella pneumoniae = assay: Minimum inhibitory concentration against Klebsiella pneumoniae A24 (inoculum, 10e5 cfu per spot); format: functional; summary of the method: as §2
Enterobacter cloacae [9] = assay: Minimum inhibitory concentration against Enterobacter cloacae P99 (inoculum, 10e4 cfu per spot)(type I lactamase producer); format: functional; summary of the method: as §1
Escherichia coli [10] = assay: Minimum inhibitory concentration against Escherichia coli TEM X3 (inoculum, 10e4 cfu per spot)(TEM I type lactamase producer)
Proteus mirabilis = assay: Minimum inhibitory concentration against Proteus mirabilis A18 (inoculum, 10e5 cfu per spot); format: functional; summary of the method: as §2
Staphylococcus aureus [11] = assay: Minimum inhibitory concentration against Staphylococcus aureus A6 (inoculum, 10e5 cfu per spot); format: functional; summary of the method: as §2
Enterobacter cloacae [12] = assay: Minimum inhibitory concentration against Enterobacter cloacae P99 (inoculum, 10e4 cfu per spot); format: functional; summary of the method: as §1
Proteus vulgaris = assay: Minimum inhibitory concentration against Proteus vulgaris Pv9 (inoculum, 10e5 cfu per spot)

Row | MIC (Escherichia coli [1]) [µg/mL] | MIC (Serratia marcescens) [µg/mL] | MIC (Klebsiella aerogenes [2]) [µg/mL] | MIC (Streptococcus pyogenes) [µg/mL] | MIC (Escherichia coli [3]) [µg/mL] | MIC (Pseudomonas aeruginosa) [µg/mL] | MIC (Klebsiella aerogenes [4]) [µg/mL] | MIC (Enterobacter cloacae [5]) [µg/mL] | MIC (Escherichia coli [6]) [µg/mL] | MIC (Staphylococcus aureus [7]) [µg/mL] | MIC (Escherichia coli [8]) [µg/mL] | MIC (Klebsiella pneumoniae) [µg/mL] | MIC (Enterobacter cloacae [9]) [µg/mL] | MIC (Escherichia coli [10]) [µg/mL] | MIC (Proteus mirabilis) [µg/mL] | MIC (Staphylococcus aureus [11]) [µg/mL] | MIC (Enterobacter cloacae [12]) [µg/mL] | MIC (Proteus vulgaris) [µg/mL] | Compound
1 | > 256 | > 256 | > 256 | > 256 | > 256 | > 256 | > 256 | > 256 | > 256 | > 256 | > 256 | > 256 | > 256 | > 256 | > 256 | > 256 | > 256 |  | CO[C@@]1(NC2=NCCN2)C(=O)N2C(C(=O)OC(c3ccccc3)c3ccccc3)=C(C)CSC21 (stereo not given in full)
2 | > 256 | > 256 | > 256 | > 256 | > 256 | > 256 | > 256 | > 256 | > 256 | > 256 | > 256 | > 256 | > 256 | > 256 | > 256 | > 256 | > 256 |  | CO[C@@]1(Nc2nc3ccccc3[nH]2)C(=O)N2C(C(=O)OC(c3ccccc3)c3ccccc3)=C(COC(C)=O)CSC21 (stereo not given in full)
3 |  | 32 (≈ 70.7 µM) | 2 (≈ 4.42 µM) | 128 (≈ 283 µM) | 2 (≈ 4.42 µM) | > 256 | 1 (≈ 2.21 µM) |  | 8 (≈ 17.7 µM) | > 256 | 1 (≈ 2.21 µM) | 2 (≈ 4.42 µM) | 8 (≈ 17.7 µM) | 1 (≈ 2.21 µM) | > 256 | > 256 | 1 (≈ 2.21 µM) |  | Cn1nnnc1SCC1=C(C(=O)OC(C)(C)C)N2C(=O)[C@@H](NC3=NCCN3)C2SC1 (stereo not given in full)
4 | 0.06 (≈ 0.107 µM) | > 256 | 128 (≈ 228 µM) | 2 (≈ 3.57 µM) | 8 (≈ 14.3 µM) | > 256 | 2 (≈ 3.57 µM) | > 256 | 1 (≈ 1.78 µM) | 32 (≈ 57.1 µM) | 0.5 (≈ 0.892 µM) | 16 (≈ 28.5 µM) | > 256 | 4 (≈ 7.13 µM) | 32 (≈ 57.1 µM) | 4 (≈ 7.13 µM) | 1 (≈ 1.78 µM) |  | CC(=O)OCC1=C(C(=O)OC(c2ccccc2)c2ccccc2)N2C(=O)[C@@H](Nc3nc4cscc4[nH]3)C2SC1 (stereo not given in full)
5 | 2 (≈ 3.64 µM) | 16 (≈ 29.1 µM) | 8 (≈ 14.6 µM) | 64 (≈ 116 µM) | 4 (≈ 7.28 µM) | > 256 | 8 (≈ 14.6 µM) | > 256 | 2 (≈ 3.64 µM) | > 256 | 4 (≈ 7.28 µM) | 16 (≈ 29.1 µM) | 8 (≈ 14.6 µM) | 4 (≈ 7.28 µM) | > 256 | > 256 | 4 (≈ 7.28 µM) |  | CC1=C(C(=O)OC(c2ccccc2)c2ccccc2)N2C(=O)[C@@H](NC3=NC(c4ccc(C#N)cc4)CN3)C2SC1 (stereo not given in full)
6 | 2 (≈ 4.07 µM) | > 256 | 16 (≈ 32.5 µM) | > 256 | 32 (≈ 65.1 µM) | > 256 | 16 (≈ 32.5 µM) | > 256 | 8 (≈ 16.3 µM) | > 256 | 8 (≈ 16.3 µM) | 16 (≈ 32.5 µM) | 8 (≈ 16.3 µM) | 8 (≈ 16.3 µM) | > 256 | > 256 | 4 (≈ 8.14 µM) |  | CC1=C(C(=O)OC(c2ccccc2)c2ccccc2)N2C(=O)[C@@H](NC3=NC(C(N)=O)CN3)C2SC1 (stereo not given in full)
7 | 8 (≈ 16.3 µM) | > 200 | > 200 | 1 (≈ 2.04 µM) | 40 (≈ 81.7 µM) | > 200 | > 200 | 40 (≈ 81.7 µM) | 128 (≈ 261 µM) | 200 (≈ 409 µM) | > 200 | 40 (≈ 81.7 µM) | > 200 | > 200 | 40 (≈ 81.7 µM) | 1 (≈ 2.04 µM) | 64 (≈ 131 µM) |  | CC(=O)OCC1=C(C(=O)OC(C)(C)C)N2C(=O)[C@@H](Nc3nc4cc([N+](=O)[O-])ccc4[nH]3)C2SC1 (stereo not given in full)
8 | 0.25 (≈ 0.44 µM) | ≥ 128 | ≥ 128 | 8 (≈ 14.1 µM) | 16 (≈ 28.1 µM) | ≥ 128 | 16 (≈ 28.1 µM) | ≥ 128 | 8 (≈ 14.1 µM) | 8 (≈ 14.1 µM) | 8 (≈ 14.1 µM) | 8 (≈ 14.1 µM) | ≥ 128 | 32 (≈ 56.3 µM) | 8 (≈ 14.1 µM) | 4 (≈ 7.03 µM) | 32 (≈ 56.3 µM) | ≥ 128 | CC(=O)OCC1=C(C(=O)OC(c2ccccc2)c2ccccc2)N2C(=O)[C@@H](Nc3nc4c(C)cccc4[nH]3)C2SC1 (stereo not given in full)
